Data as given in ChEMBL document CHEMBL3425408, “Design, synthesis, in vitro, and in vivo anticancer and antiangiogenic activity of novel 3-arylaminobenzofuran derivatives targeting the colchicine site on tubulin” (J Med Chem, 2015).
Active and inactive are the calls of the source. The calls are words filed in the database; no cut-off is given here.

Experiments:
Jurkat [1] = assay: Induction of cell cycle arrest in human Jurkat cells assessed as cell arrest at G2/M phase after 24 hrs by propidium iodide based flow cytometric analysis; type: functional
Procedure, shortened: (§1)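 HeLa or Jurkat cells (5 × 10^5) treated 24 h. Cells fixed in ice-cold 70% ethanol, lysed with RNase A and 0.1% Triton X-100, and stained with propidium iodide. DNA content analyzed by flow cytometry to give cell-cycle phase distribution.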

Tubulin = Tubulin (Bos taurus, UniProt Q6B856+Q862L2+Q862F3); assay: Inhibition of bovine brain tubulin assembly after 20 mins incubation by spectrophotometric analysis
Procedure, shortened: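 Bovine brain tubulin (10 μM) was preincubated with varying compound concentrations in glutamate buffer at 30 °C, then chilled to 0 °C. GTP was added to 0.4 mM final and the mixture warmed to 30 °C in cuvettes.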

HeLa [2] = assay: Induction of apoptosis in human HeLa cells assessed as increase in ROS production at 100 to […] after 24 to 48 hrs by H2-DCFDA based flow cytometry; type: functional, cell-based
Procedure, shortened: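 HeLa cells treated 24 or 48 h, then loaded with H2-DCFDA. ROS measured by flow cytometry. Three independent experiments.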

HUVEC = assay: Cytotoxicity against human HUVEC cells after 72 hrs by MTT assay; type: cell-based
Procedure, shortened: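 HUVECs were isolated from umbilical cord veins, kept in M200 with low-serum growth supplement and used at passages 1–6. […] Mean ± SEM of three separate experiments.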

HeLa [3] = assay: Induction of cell cycle arrest in human HeLa cells assessed as increase in cyclin B expression at 250 nM after 24 hrs by Western blot analysis; type: functional, cell-based
Procedure, shortened: (§2)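 HeLa cells treated 24 or 48 h. Lysates cleared at 15000g, and 10 μg protein run on 7.5–15% SDS-PAGE and blotted to PVDF. Membranes blocked in 5% BSA and probed for cyclin B, p-cdc2 Tyr15 and cdc25c, then detected with peroxidase secondary and ECL. Blots stripped and reprobed for β-actin as loading control.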

Jurkat [4] = assay: Induction of cells cycle arrest in human Jurkat cells assessed as cell arrest at G2/M phase at > 60 nM after 24 hrs by propidium iodide based flow cytometric analysis; type: functional; procedure, shortened: as §1
HeLa [5] = assay: Induction of apoptosis in human HeLa cells assessed as increase in proportion of cells with depolarized mitochondria after 24 to 48 hrs by JC1 staining based flow cytometry; type: functional, cell-based; settings: TDE = time-dependent effect
Procedure, shortened: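 HeLa cells treated 24 or 48 h, then stained with JC-1. Cells with depolarized mitochondria quantified by flow cytometry. Three independent experiments.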

HeLa [6] = assay: Antiproliferative activity against human HeLa cells after 72 hrs by (3-(4,5-dimethylthiazol-2-yl)-2,5-diphenyltetrazolium bromide test; type: functional, cell-based
PBL = assay: Cytotoxicity against human resting PBL cells after 72 hrs by MTT assay; type: cell-based
Procedure, shortened: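 Resting PBLs from healthy donors separated on a Lymphoprep gradient and incubated overnight in RPMI-1640 with 10% FBS. Nonadherent cells resuspended at 5 × 10^5 cells/mL without PHA and exposed to compound for 72 h. Viability read by MTT. […] Three experiments.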

HeLa [7] = assay: Induction of apoptosis in human HeLa cells assessed as caspase 9 activation after 24 to 48 hrs by Western blot analysis; type: functional, cell-based
Procedure, shortened: (§3)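 HeLa lysates prepared after the indicated times. 10 μg protein separated by SDS-PAGE on PVDF blots. Primary antibodies (2 h, room temperature) against PARP, caspase-3, cleaved caspase-9, Bcl-2 and Mcl-1, then peroxidase secondary with ECL detection. β-Actin reprobe used as loading control.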

HeLa [8] = assay: Induction of cell cycle arrest in human HeLa cells assessed as cell arrest at G2/M phase after 24 hrs by propidium iodide based flow cytometric analysis; type: functional; procedure, shortened: as §1
HeLa [9] = assay: Induction of apoptosis in human HeLa cells assessed as reduction in Mcl-1 expression at 100 to 250 nM after 48 hrs by Western blotting analysis
HeLa [10] = assay: Induction of apoptosis in human HeLa cells assessed as caspase 3 activation at 100 to […] by Western blot analysis; type: functional, cell-based; settings: TDE = time-dependent effect; procedure, shortened: as §3
HeLa [11] = assay: Induction of apoptosis in human HeLa cells assessed as caspase 9 activation at 100 to 250 nM by Western blot analysis; settings: TDE = time-dependent effect
[12] = Antiproliferative activity against human HL60 cells after 72 hrs by (3-(4,5-dimethylthiazol-2-yl)-2,5-diphenyltetrazolium bromide test; type: functional, cell-based; settings: HL-60, 72 h
Procedure, shortened: (§4)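 Jurkat, RS4;11 and HL-60 cells grown in RPMI-1640; MCF-7, A549, HeLa and HT-29 cells grown in DMEM; both media with 10% FBS and penicillin/streptomycin. 8 × 10^3 cells per well were preincubated 18 h at 37 °C, 5% CO2, then exposed 72 h to a concentration range (DMSO ≤0.25%). Read-out was MTT; IC50 was taken against cells given the maximum DMSO. Mean ± SE of at least three experiments.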

MCF7 = assay: Antiproliferative activity against human MCF7 cells after 72 hrs by (3-(4,5-dimethylthiazol-2-yl)-2,5-diphenyltetrazolium bromide test; type: functional, cell-based; settings: MCF7, 72 h
HeLa [13] = assay: Induction of cell cycle arrest in human HeLa cells assessed as decrease in p-cdc2 Tyr15 expression at 100 to 250 nM after 48 hrs by Western blot analysis; type: functional, cell-based; procedure, shortened: as §2
HeLa [14] = assay: Induction of apoptosis in human HeLa cells assessed as reduction in Bcl2 expression at 100 to 250 nM after 48 hrs by Western blotting analysis
Jurkat [15] = assay: Antiproliferative activity against human Jurkat cells after 72 hrs by (3-(4,5-dimethylthiazol-2-yl)-2,5-diphenyltetrazolium bromide test; type: functional, cell-based; procedure, shortened: as §4
HeLa [16] = assay: Induction of cell cycle arrest in human HeLa cells assessed as increase in p-cdc2 Tyr15 expression at 250 nM after 24 hrs by Western blot analysis; type: functional, cell-based; procedure, shortened: as §2
HeLa [17] = assay: Induction of apoptosis in human HeLa cells assessed as accumulation of annexin-V positive cells after at 100 to […] by annexin-V-FITC/PI based flow cytometry; type: functional, cell-based; settings: TDE = time-dependent effect
Procedure, shortened: (§5)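 HeLa cells treated 24 or 48 h, then double-stained with annexin V-FITC and PI. Surface phosphatidylserine exposure measured by flow cytometry.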

HeLa [18] = assay: Induction of apoptosis in human HeLa cells assessed as accumulation of annexin-V positive cells after 24 to 48 hrs by annexin-V-FITC/PI based flow cytometry; type: functional, cell-based; procedure, shortened: as §5
HeLa [19] = assay: Induction of cell cycle arrest in human HeLa cells assessed as decrease in cyclin B expression at 100 to 250 nM after 48 hrs by Western blot analysis; type: functional, cell-based; procedure, shortened: as §2
A549 = assay: Antiproliferative activity against human A549 cells after 72 hrs by (3-(4,5-dimethylthiazol-2-yl)-2,5-diphenyltetrazolium bromide test; type: functional, cell-based; settings: A549, 72 h
HeLa [20] = assay: Induction of apoptosis in human HeLa cells assessed as caspase 3 activation after 24 to 48 hrs by Western blot analysis; type: functional, cell-based; procedure, shortened: as §3
HeLa [21] = assay: Induction of apoptosis in human HeLa cells assessed as PARP cleavage at 100 to 250 nM after 24 to 48 hrs by Western blot analysis
[22] = Antiproliferative activity against human RS4:11 cells after 72 hrs by (3-(4,5-dimethylthiazol-2-yl)-2,5-diphenyltetrazolium bromide test; type: functional, cell-based; settings: RS4-11, 72 h; procedure, shortened: as §4

| SMILES | Activity (Jurkat [1]) | IC50 (Tubulin) [nM] | Activity (HeLa [2]) | IC50 (HUVEC) [nM] | Activity (HeLa [3]) | Activity (Jurkat [4]) [%] | Activity (HeLa [5]) | IC50 (HeLa [6]) [nM] | IC50 (PBL) [nM] | Activity (HeLa [7]) | Activity (HeLa [8]) | Activity (HeLa [9]) | Activity (HeLa [10]) | Activity (HeLa [11]) | IC50 [12] [nM] | IC50 (MCF7) [nM] | inhibition (HeLa [13]) | Activity (HeLa [14]) | IC50 (Jurkat [15]) [nM] | Activity (HeLa [16]) | other results |
| --- | --- | --- | --- | --- | --- | --- | --- | --- | --- | --- | --- | --- | --- | --- | --- | --- | --- | --- | --- | --- | --- |
| COC(=O)c1oc2cc(OC)ccc2c1Nc1cc(OC)c(OC)c(OC)c1 | Dose-dependent effect | 1100 | Active | 750 | Active | >70 | tde | 2 | > 10000 | Dose-dependent effect | Dose-dependent effect | Active | tde | tde | 5 | 27 | Active | Active | 8 | Active | Activity (HeLa [17]): tde; Activity (HeLa [18]): Dose-dependent effect; Activity (HeLa [19]): Active; IC50 (A549): 9 nM; Activity (HeLa [20]): Dose-dependent effect; Activity (HeLa [21]): Active; IC50 [22]: 0.3 nM |
| CCOC(=O)c1oc2cc(OC)ccc2c1Nc1cc(OC)c(OC)c(OC)c1 | Dose-dependent effect | 1500 | Active | 220 | Active | >70 | tde | 13 | > 10000 | Dose-dependent effect | Dose-dependent effect | Active | tde | tde | 24 | 25 | Active | Active | 22 | Active | Activity (HeLa [17]): tde; Activity (HeLa [18]): Dose-dependent effect; Activity (HeLa [19]): Active; IC50 (A549): 36 nM; Activity (HeLa [20]): Dose-dependent effect; Activity (HeLa [21]): Active; IC50 [22]: 100 nM |
